Experimental data published in ChEMBL document CHEMBL1154547, “Salicylanilide esters of N-protected amino acids as novel antimicrobial agents” (Bioorg Med Chem Lett, 2009).
In brackets after ≈: the same amount, converted by molar mass.

Legend:
[1] = Lipophilicity, log K of the compound; format: physicochemical
How it was run: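 Mobile phase used methanol as organic modifier. The capacity factor k was measured and log k calculated from it. Chiral compounds were measured several times.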

Candida albicans [2] = assay: Antifungal activity against Candida albicans ATCC 44859 after 24 hrs by broth microdilution method; format: functional; conditions: ATCC 44859, 24 h
How it was run: (§1)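 In vitro antifungal screening against eight strains. Compounds tested at concentrations in the range 62.5–1.95 µmol/L.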

Candida tropicalis [3] = assay: Antifungal activity against Candida tropicalis ATCC 156 after 24 hrs by broth microdilution method; format: functional; conditions: ATCC 156, 24 h; how it was run: as §1
Pichia kudriavzevii [4] = assay: Antifungal activity against Candida krusei E28 after 24 hrs by broth microdilution method; format: functional; how it was run: as §1
Nakaseomyces glabratus [5] = assay: Antifungal activity against Candida glabrata 20/I after 24 hrs by broth microdilution method; format: functional; how it was run: as §1
Trichosporon beigelii [6] = assay: Antifungal activity against Trichosporon beigelii 1188 after 24 hrs by broth microdilution method; format: functional; how it was run: as §1
Aspergillus fumigatus [7] = assay: Antifungal activity against Aspergillus fumigatus 231 after 24 hrs by broth microdilution method; format: functional; how it was run: as §1
Lichtheimia corymbifera [8] = assay: Antifungal activity against Absidia corymbifera 272 after 24 hrs by broth microdilution method; format: functional; how it was run: as §1
[9] = test system: Trichophyton mentagrophytes; assay: Antifungal activity against Trichophyton mentagrophytes 445 after 24 hrs by broth microdilution method; format: functional; how it was run: as §1
Candida albicans [10] = assay: Antifungal activity against Candida albicans ATCC 44859 after 48 hrs by broth microdilution method; format: functional; conditions: ATCC 44859, 48 h; how it was run: as §1
Candida tropicalis [11] = assay: Antifungal activity against Candida tropicalis ATCC 156 after 48 hrs by broth microdilution method; format: functional; conditions: ATCC 156, 48 h; how it was run: as §1
Pichia kudriavzevii [12] = assay: Antifungal activity against Candida krusei E28 after 48 hrs by broth microdilution method; format: functional; how it was run: as §1
Nakaseomyces glabratus [13] = assay: Antifungal activity against Candida glabrata 20/I after 48 hrs by broth microdilution method; format: functional; how it was run: as §1
Trichosporon beigelii [14] = assay: Antifungal activity against Trichosporon beigelii 1188 after 48 hrs by broth microdilution method; format: functional; how it was run: as §1
Aspergillus fumigatus [15] = assay: Antifungal activity against Aspergillus fumigatus 231 after 48 hrs by broth microdilution method; format: functional; how it was run: as §1
Lichtheimia corymbifera [16] = assay: Antifungal activity against Absidia corymbifera 272 after 48 hrs by broth microdilution method; format: functional; how it was run: as §1
[17] = test system: Trichophyton mentagrophytes; assay: Antifungal activity against Trichophyton mentagrophytes 445 after 48 hrs by broth microdilution method; format: functional; how it was run: as §1
[18] = test system: Mycobacterium tuberculosis; assay: Antitubercular activity against Mycobacterium tuberculosis H37Rv by microplate alamar blue assay; format: functional
[19] = test system: Mycobacterium tuberculosis; assay: Antitubercular activity against Mycobacterium tuberculosis H37Rv at 6.25 ug/ml by microplate alamar blue assay; format: functional
How it was run: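 Primary single-concentration screen at the TAACF against M. tuberculosis H37Rv (ATCC 27294) in BACTEC 12B medium, read by Microplate Alamar Blue Assay. Each compound was tested at 6.25 per mL, or at the molar equivalent of the highest-molecular-weight compound in its congener series.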

Row | Structure (SMILES) | log K [1] | IC80 (Candida albicans [2]) | IC80 (Candida tropicalis [3]) | IC80 (Pichia kudriavzevii [4]) | IC80 (Nakaseomyces glabratus [5]) | IC80 (Trichosporon beigelii [6]) | IC80 (Aspergillus fumigatus [7]) | IC80 (Lichtheimia corymbifera [8]) | IC80 [9] | IC80 (Candida albicans [10]) | IC80 (Candida tropicalis [11]) | IC80 (Pichia kudriavzevii [12]) | IC80 (Nakaseomyces glabratus [13]) | IC80 (Trichosporon beigelii [14]) | IC80 (Aspergillus fumigatus [15]) | IC80 (Lichtheimia corymbifera [16]) | IC80 [17] | MIC [18] | inhibition at 6.25 µg/mL [19]
1 | C[C@H](NC(=O)OCc1ccccc1)C(=O)Oc1ccc(Cl)cc1C(=O)Nc1ccc(C(F)(F)F)cc1 | 0.8149 | 62.5 µg/mL (≈ 120 µM) | 500 µg/mL (≈ 960 µM) | 7.81 µg/mL (≈ 15 µM) | 125 µg/mL (≈ 240 µM) | 62.5 µg/mL (≈ 120 µM) | 7.81 µg/mL (≈ 15 µM) | 31.2 µg/mL (≈ 60 µM) | 1.95 µg/mL (≈ 3.74 µM) | 250 µg/mL (≈ 480 µM) | 500 µg/mL (≈ 960 µM) | 31.2 µg/mL (≈ 60 µM) | 250 µg/mL (≈ 480 µM) | 250 µg/mL (≈ 480 µM) | 15.6 µg/mL (≈ 30 µM) | 62.5 µg/mL (≈ 120 µM) | 1.95 µg/mL (≈ 3.74 µM) | 3.13 µg/mL (≈ 6.01 µM) | 99%
2 | O=C(N[C@@H](Cc1ccccc1)C(=O)Oc1ccc(Cl)cc1C(=O)Nc1ccc(Cl)cc1)OCc1ccccc1 | 1.0971 | 62.5 µg/mL (≈ 111 µM) | 31.2 µg/mL (≈ 55.5 µM) | 15.6 µg/mL (≈ 27.7 µM) | 31.2 µg/mL (≈ 55.5 µM) | 31.2 µg/mL (≈ 55.5 µM) | > 62.5 µg/mL | 15.6 µg/mL (≈ 27.7 µM) | 7.81 µg/mL (≈ 13.9 µM) | 62.5 µg/mL (≈ 111 µM) | 31.2 µg/mL (≈ 55.5 µM) | 15.6 µg/mL (≈ 27.7 µM) | 31.2 µg/mL (≈ 55.5 µM) | 62.5 µg/mL (≈ 111 µM) | > 62.5 µg/mL | 15.6 µg/mL (≈ 27.7 µM) | 7.81 µg/mL (≈ 13.9 µM) | > 6.25 µg/mL | 16%
3 | CC(C)[C@H](NC(=O)OCc1ccccc1)C(=O)Oc1ccc(Cl)cc1C(=O)Nc1ccc(Cl)cc1 | 0.9421 | > 62.5 µg/mL | > 62.5 µg/mL | 31.2 µg/mL (≈ 60.6 µM) | > 62.5 µg/mL | > 62.5 µg/mL | > 62.5 µg/mL | > 62.5 µg/mL | 15.6 µg/mL (≈ 30.3 µM) | > 62.5 µg/mL | > 62.5 µg/mL | 15.6 µg/mL (≈ 30.3 µM) | > 62.5 µg/mL | 31.2 µg/mL (≈ 60.6 µM) | > 62.5 µg/mL | > 62.5 µg/mL | 15.6 µg/mL (≈ 30.3 µM) | > 6.25 µg/mL | 38%
4 | NNC(=O)c1ccncc1 [ISONIAZID] |  |  |  |  |  |  |  |  |  |  |  |  |  |  |  |  |  | 0.025 µg/mL (≈ 0.182 µM) | 
5 | O=C(CNC(=O)OCc1ccccc1)Oc1ccc(Cl)cc1C(=O)Nc1ccc(Cl)cc1 | 0.6367 | 62.5 µg/mL (≈ 132 µM) | 31.2 µg/mL (≈ 66 µM) | 31.2 µg/mL (≈ 66 µM) | 62.5 µg/mL (≈ 132 µM) | 62.5 µg/mL (≈ 132 µM) | > 62.5 µg/mL | 31.2 µg/mL (≈ 66 µM) | 15.6 µg/mL (≈ 33 µM) | 62.5 µg/mL (≈ 132 µM) | 31.2 µg/mL (≈ 66 µM) | 31.2 µg/mL (≈ 66 µM) | 62.5 µg/mL (≈ 132 µM) | > 62.5 µg/mL | > 62.5 µg/mL | 62.5 µg/mL (≈ 132 µM) | 15.6 µg/mL (≈ 33 µM) | > 6.25 µg/mL | 16%
6 | C[C@@H](NC(=O)OCc1ccccc1)C(=O)Oc1ccc(Cl)cc1C(=O)Nc1cccc(Cl)c1 | 0.699 | 62.5 µg/mL (≈ 128 µM) | 62.5 µg/mL (≈ 128 µM) | 31.2 µg/mL (≈ 64.1 µM) | 62.5 µg/mL (≈ 128 µM) | > 62.5 µg/mL | > 62.5 µg/mL | 31.2 µg/mL (≈ 64.1 µM) | 7.81 µg/mL (≈ 16 µM) | > 62.5 µg/mL | > 62.5 µg/mL | 31.2 µg/mL (≈ 64.1 µM) | 62.5 µg/mL (≈ 128 µM) | > 62.5 µg/mL | > 62.5 µg/mL | 31.2 µg/mL (≈ 64.1 µM) | 7.81 µg/mL (≈ 16 µM) | > 6.25 µg/mL | 36%
7 | C[C@H](NC(=O)OCc1ccccc1)C(=O)Oc1ccc(Cl)cc1C(=O)Nc1cccc(Cl)c1 | 0.6995 | 31.2 µg/mL (≈ 64.1 µM) | > 62.5 µg/mL | 31.2 µg/mL (≈ 64.1 µM) | 31.2 µg/mL (≈ 64.1 µM) | > 62.5 µg/mL | 62.5 µg/mL (≈ 128 µM) | 15.6 µg/mL (≈ 32.1 µM) | 7.81 µg/mL (≈ 16 µM) | > 62.5 µg/mL | > 62.5 µg/mL | 31.2 µg/mL (≈ 64.1 µM) | > 62.5 µg/mL | > 62.5 µg/mL | > 62.5 µg/mL | 15.6 µg/mL (≈ 32.1 µM) | 7.81 µg/mL (≈ 16 µM) | 3.13 µg/mL (≈ 6.42 µM) | 97%
8 | OC(Cn1cncn1)(Cn1cncn1)c1ccc(F)cc1F [FLUCONAZOLE] |  | 0.06 µg/mL (≈ 0.196 µM) | 0.12 µg/mL (≈ 0.392 µM) | 3.91 µg/mL (≈ 12.8 µM) | 0.98 µg/mL (≈ 3.2 µM) | 0.24 µg/mL (≈ 0.784 µM) | > 125 µg/mL | > 125 µg/mL | 1.95 µg/mL (≈ 6.37 µM) | 0.12 µg/mL (≈ 0.392 µM) | > 125 µg/mL | 15.6 µg/mL (≈ 51 µM) | 3.91 µg/mL (≈ 12.8 µM) | 0.48 µg/mL (≈ 1.57 µM) | > 125 µg/mL | > 125 µg/mL | 3.91 µg/mL (≈ 12.8 µM) |  | 
9 | CC(C)[C@@H](NC(=O)OCc1ccccc1)C(=O)Oc1ccc(Cl)cc1C(=O)Nc1ccc(Cl)cc1 | 0.9417 | > 62.5 µg/mL | > 62.5 µg/mL | 31.2 µg/mL (≈ 60.6 µM) | > 62.5 µg/mL | > 62.5 µg/mL | > 62.5 µg/mL | > 62.5 µg/mL | 15.6 µg/mL (≈ 30.3 µM) | > 62.5 µg/mL | > 62.5 µg/mL | 31.2 µg/mL (≈ 60.6 µM) | > 62.5 µg/mL | > 62.5 µg/mL | > 62.5 µg/mL | > 62.5 µg/mL | 15.6 µg/mL (≈ 30.3 µM) | > 6.25 µg/mL | 77%
10 | O=C(CNC(=O)OCc1ccccc1)Oc1ccc(Cl)cc1C(=O)Nc1ccc(C(F)(F)F)cc1 | 0.7292 | 62.5 µg/mL (≈ 123 µM) | 125 µg/mL (≈ 247 µM) | 31.2 µg/mL (≈ 61.7 µM) | 31.2 µg/mL (≈ 61.7 µM) | 31.2 µg/mL (≈ 61.7 µM) | 125 µg/mL (≈ 247 µM) | 31.2 µg/mL (≈ 61.7 µM) | 15.6 µg/mL (≈ 30.8 µM) | 62.5 µg/mL (≈ 123 µM) | > 125 µg/mL | 31.2 µg/mL (≈ 61.7 µM) | > 125 µg/mL | 31.2 µg/mL (≈ 61.7 µM) | > 125 µg/mL | 31.2 µg/mL (≈ 61.7 µM) | 15.6 µg/mL (≈ 30.8 µM) | > 6.25 µg/mL | 89%
11 | O=C(CNC(=O)OCc1ccccc1)Oc1ccc(Cl)cc1C(=O)Nc1ccc(Cl)c(Cl)c1 | 0.8639 | > 62.5 µg/mL | > 62.5 µg/mL | > 62.5 µg/mL | > 62.5 µg/mL | > 62.5 µg/mL | > 62.5 µg/mL | 62.5 µg/mL (≈ 123 µM) | 31.2 µg/mL (≈ 61.5 µM) | > 62.5 µg/mL | > 62.5 µg/mL | > 62.5 µg/mL | > 62.5 µg/mL | > 62.5 µg/mL | > 62.5 µg/mL | > 62.5 µg/mL | 31.2 µg/mL (≈ 61.5 µM) | > 6.25 µg/mL | 0%
12 | O=C(CNC(=O)OCc1ccccc1)Oc1ccc(Cl)cc1C(=O)Nc1cccc(Cl)c1 | 0.6119 | > 62.5 µg/mL | > 62.5 µg/mL | 62.5 µg/mL (≈ 132 µM) | 62.5 µg/mL (≈ 132 µM) | > 62.5 µg/mL | > 62.5 µg/mL | 62.5 µg/mL (≈ 132 µM) | 31.2 µg/mL (≈ 66 µM) | > 62.5 µg/mL | > 62.5 µg/mL | 62.5 µg/mL (≈ 132 µM) | > 62.5 µg/mL | > 62.5 µg/mL | > 62.5 µg/mL | 62.5 µg/mL (≈ 132 µM) | 31.2 µg/mL (≈ 66 µM) | > 6.25 µg/mL | 7%
